This is a sample that favours compounds with a hit; in the whole collection about 3.5% have one here.
RGS4 inh – inhibitors of human RGS4 | P49798 | B-score at 10 µM | HEK293 M3R/RGS4 inducible, Fluo-4 calcium flux; active compounds read high; triggered by carbachol at its EC20 | 310,000 tested, 0.45% active;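 active = B-score, a plate-corrected calcium signal, over three deviations above library mean, with baseline fluorescence within five deviations of library mean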;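 note: RGS4 expression induced by doxycycline in cells with stable M3 receptor; B-score is computed from the integrated fluorescence ratio over baseline after carbachol; higher B-score means a larger calcium signal and so more RGS4 inhibition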
Target sequence (P49798 whole entry, looked up): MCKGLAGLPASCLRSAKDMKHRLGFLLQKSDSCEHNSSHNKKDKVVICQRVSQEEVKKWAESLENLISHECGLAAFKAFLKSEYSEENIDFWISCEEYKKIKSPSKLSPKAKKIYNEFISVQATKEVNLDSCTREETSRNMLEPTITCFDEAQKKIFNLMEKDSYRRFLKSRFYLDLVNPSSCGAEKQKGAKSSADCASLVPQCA
MrgX1 agonist – human MrgX1 receptor agonism, primary screen. B-score at 10 µM. 310,000 tested, 0.44% active. Q96LB2. MrgX1-HEK293 cells, Fluo-4 calcium fluorescence, agonist mode; active compounds read high;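 active = calcium response B-score plate-corrected fluorescence ratio at least 3 library SD, with starting fluorescence B-score inside 5 SD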
Target sequence (Q96LB2 whole entry, looked up): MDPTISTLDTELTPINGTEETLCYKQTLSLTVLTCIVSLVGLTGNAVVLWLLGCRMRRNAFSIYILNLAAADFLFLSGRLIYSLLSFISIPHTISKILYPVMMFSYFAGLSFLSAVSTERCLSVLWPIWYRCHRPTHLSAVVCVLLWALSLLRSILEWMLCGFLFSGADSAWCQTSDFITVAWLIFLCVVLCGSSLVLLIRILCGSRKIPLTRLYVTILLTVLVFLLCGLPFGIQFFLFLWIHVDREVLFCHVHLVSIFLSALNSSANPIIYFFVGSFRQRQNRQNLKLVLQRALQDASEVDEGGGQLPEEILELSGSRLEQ
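Material: HEK293 cells stably expressing human MrgX1 receptor | Quantity: 15,000 cells per well | Times: Cells plated overnight, dye loaded 0.5 h 37 °C, 0.5 h room temperature | Measured by: Kinetic Fluo-4 NW fluorescence of intracellular calcium | Control set: Positive and negative controls per plate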
MrgX1 PAM – allosterically activates human MrgX1 receptor signaling. 310,000 tested, 0.63% active. MrgX1-HEK293, Fluo-4 calcium flux, FDSS; active compounds read high. Q96LB2. B-score at 10 µM. AID 588675;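 active = plate-corrected calcium response at least 3 library SD above typical, normal starting fluorescence, not activating the receptor alone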;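 note: compound read alongside a low EC10 to EC30 dose of BAM8-22 agonist; peak minus trough fluorescence over baseline measured at the second addition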
RGS4 pot – potentiators or activators of RGS4. HEK293 M3R/inducible RGS4, carbachol calcium flux Fluo4; active compounds read low. B-score at 10 µM. 310,000 tested, 0.92% active. AID 463111;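 active = B-score of the integrated calcium signal more than 4 SD below the library mean, with starting fluorescence not abnormally high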;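 note: negative B-score means reduced calcium response which marks RGS4 activation or potentiation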
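test system = HEK293 cells with stable M3R and inducible RGS4 | schedule = recording 10 s baseline at 1 Hz, 100 s post-agonist | technique = Fluo4-AM (2 µM) calcium-flux fluorescence, kinetic read | measure = Agonist-evoked peak-minus-minimum fluorescence over baseline, integrated ratio, B score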
MrgX1 antagonist – human MrgX1 receptor antagonism, primary screen | AID 588676 | 310,000 tested, 1.3% active | MRGX1-HEK293 calcium flux, Fluo-4, BAM8-22 antagonism; active compounds read low | B-score at 10 µM;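 active = calcium-response B-score plate-corrected more than 3 library SD below zero, starting fluorescence within 5 deviations, no agonist response on first addition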;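 note: peak minus trough fluorescence over baseline after final BAM8-22 challenge near maximal dose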
* hit, by the source's call; i = inactive; . = no result given.

SMILES	RGS4 inh	MrgX1 agonist	MrgX1 PAM	RGS4 pot	MrgX1 antagonist
O=S1(=O)N=C(N2CCc3ccccc3C2)c2ccccc21	i	i	i	-7.4*	i
CCCn1c(SCC(=O)Nc2cccc(NC(C)=O)c2)nnc1C(C)C	i	i	i	i	i
CCOCCCNCc1ccc(OCc2ccccc2Cl)cc1	i	i	i	i	i
O=C(N/N=C/c1cccc(C(F)(F)F)c1)c1cc2c(s1)-c1ccccc1CC2	i	i	i	i	-7.8*
Cc1onc(-c2c(Cl)cccc2Cl)c1C(=O)NN1CCCCCC1	i	i	i	-8.4*	i
COCCCN(C(=O)CSCc1c(C)noc1C)c1c(N)n(Cc2ccccc2)c(=O)[nH]c1=O	i	i	i	i	i
CC1CCN(CCOCCOc2ccc(Br)cc2Cl)CC1	i	i	i	-7.2*	i
O=C(NS(=O)(=O)c1ccccc1)c1ccccc1	i	i	i	i	i
O=C(c1cccs1)c1no[n+]([O-])c1C(=O)c1cccs1	i	99*	i	-7*	i
CN1CC=C2C(C#N)=C(N)C(C#N)(C#N)C(c3cccc(Cl)c3Cl)C2C1 (stereo unspecified)	i	i	i	i	-5.5*
Cc1ccc(-n2nc(C)c3c(C)c(CCC(=O)Nc4ccc(CN5CCCC5)cc4)c(C)nc32)cc1	i	i	i	-7.1*	i
CCOCc1nnc(NC(=O)CCc2ccccc2)s1	i	i	i	i	i
COCCNC(=O)C(c1ccco1)N(C(=O)Cn1nnc2ccccc21)c1ccc(C)cc1C (stereo unspecified)	i	i	7.9*	i	i
O=C(Nc1ccc(S(=O)(=O)N2CCCCC2)cc1)c1ccc(CN2CCOCC2)cc1	i	i	i	i	-7.7*
O=C(CSc1nc2scc(-c3ccccc3)c2c(=O)[nH]1)NCCc1ccccc1	i	i	i	i	i
Cc1ccc(/C=C/C(=O)NCCc2c[nH]c3ccccc23)o1	i	i	i	i	i
O=c1oc2ccccc2cc1-c1cn2ccccc2n1	i	27*	i	i	i
CCOC(=O)C1=C(O)c2ccccc2C(=O)/C1=C\c1ccc(CC)cc1	i	i	i	i	-6*
CCCc1cc(=O)[nH]c2nnc(SCC(=O)Nc3cccc(NC(C)=O)c3)n12	i	i	i	i	i
Cc1nn(C)c(C(=O)N/N=C/c2cc3c(cc2Br)OCO3)c1Br	i	i	i	i	i
Cc1cccc(NC(=O)C2CCCN(c3ncnc4c3nc3n4CCCCC3)C2)n1 (stereo unspecified)	i	i	i	i	i
N#C/C(=C(/O)c1ccc(Cl)c([N+](=O)[O-])c1)c1nc2ccccc2[nH]1	i	i	i	i	i
CC(=O)c1ccc(N2C(=O)C3C(C2=O)C(C(=O)c2ccc(Cl)cc2)N2CCCC32)cc1 (stereo unspecified)	i	.	.	i	.
COc1ccc(OCC(=O)NNC(=S)NC(=O)C2CCCCC2)cc1	i	50*	i	i	i
CCN1C(=O)[C@@H]2Cc3c([nH]c4ccccc34)C(c3ccc(OC)cc3)N2C1=S (stereo partly specified)	i	i	i	i	-4.5*
SMILES	RGS4 inh	MrgX1 agonist	MrgX1 PAM	RGS4 pot	MrgX1 antagonist
O=c1cc(N2CCCCC2)c(-c2ccccc2)nn1Cc1ccccc1Cl	i	i	i	-7.1*	i
COC(=O)c1ccccc1NC(=O)COc1ccccc1[N+](=O)[O-]	i	i	i	i	-4.6*
CCOC(=O)c1c(-c2ccc(C)o2)csc1NC(=O)CN1CCCCC1	i	i	i	i	i
Cc1nc(-c2nc(-c3c(C(=O)NN)noc3C)cs2)cs1	i	i	i	i	-5.9*
C=CC[n+]1c(-c2ccccc2)csc1NC(C)(C)C	i	i	i	i	-4.9*
COc1ccc(C(C[N+](=O)[O-])c2c(C)cc3ccccn23)cc1 (stereo unspecified)	i	i	i	i	i
Cc1cccc(NC2=C(NC(=O)c3ccccc3)C(=O)c3ccccc3C2=O)c1	i	i	10*	i	i
CC(C)NC(=O)c1onc(CSc2ccc(Cl)cc2)c1C(=O)NC(C)C	i	i	i	i	i
Nc1cc2c3c(cccc3c1)C(=O)N(CCN1CCCC1)C2=O	i	i	i	i	-4.7*
c1coc(C2Nc3cccc4cccc(c34)N2)c1	7.2*	i	i	i	i
CCOc1ccccc1N=Nc1c(C)[nH]n(C(N)=S)c1=O	i	i	i	i	i
CCNc1ccc(Br)cc(C(=O)/C=C/c2ccccc2Cl)c1=O	i	i	i	i	-6*
O=C(Nc1sc2c(c1C(=O)O)CCC2)c1cccs1	i	i	i	i	i
CCCN(CCC)C1=N/C(=C\c2ccco2)C(=O)N1c1ccccc1	i	i	6.9*	i	i
Cc1cc(-c2ccccc2)nc(N/N=C/c2ccccc2)n1	i	i	i	i	i
O=C1NCCCc2c1oc1ccc(O)cc21	i	i	i	i	i
CC(C)OCCCNC(=O)c1cccc(NC(=O)c2ccccc2)c1	i	i	i	i	i
CCC(C)(C)NC(=O)C(c1ccc(F)cc1)N(Cc1cccc(OC)c1)C(=O)c1cnccn1 (stereo unspecified)	i	i	i	i	i
COc1cc(CNCCO)ccc1OCCc1ccccc1	i	i	i	i	i
CC(=O)Nc1cccc(-c2csc(Nc3ccc(Cl)cn3)n2)c1	i	i	i	i	i
O=C(O)C(CC1CCCCC1)N1CCS(=O)(=O)CC1 (stereo unspecified)	i	i	i	i	i
C=CCNC(=O)C1CC(=O)N(c2ccc(OCC(=O)Nc3ccc(Cl)cc3)cc2)C1 (stereo unspecified)	i	i	i	i	i
CCCNS(=O)(=O)c1cc2c3c(c1)CCN3C(=O)CC2	i	i	i	i	i
CC(=O)OCCCNc1cc(Sc2ccc(C)cc2)c2nonc2c1[N+](=O)[O-]	i	i	i	i	i
COc1cccc(N2C(=O)CC(NNc3nc4ccccc4s3)C2=O)c1 (stereo unspecified)	i	30*	i	i	i

Screening data deposited in PubChem BioAssay by Johns Hopkins Ion Channel Center.
